Results published in ChEMBL document CHEMBL3797187, “Design, synthesis and biological evaluation of potent FAAH inhibitors” (Bioorg Med Chem Lett, 2016).

What was measured:
[1] = Cytotoxicity against human HT-29 cells assessed as growth inhibition at 10 uM after 72 hrs by MTS assay relative to control; type: cell-based; details: read-out: GI
Method in brief: (§1)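 Test compounds at 10 µM on human colorectal adenocarcinoma HT29 and human embryonic kidney HEK293 cells. Cell proliferation scored colorimetrically by MTS tetrazolium reduction to formazan (NADPH-dependent oxidoreductase activity as viable-cell readout). Reported as % inhibition at 10 µM.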

[2] = Cytotoxicity against human HEK293 cells assessed as growth inhibition at 10 uM after 72 hrs by MTS assay relative to control; type: cell-based; details: read-out: GI; method in brief: as §1
[3] = target: T1, Fatty-acid amide hydrolase 1 (Homo sapiens) (UniProt O00519); test: Inhibition of human recombinant FAAH expressed in sf21 cells using AMC-AA as substrate at 10 uM preincubated for 15 mins followed by substrate addition measured after 2 hrs by spectrophotometric analysis relative to control
T1 sequence (whole entry): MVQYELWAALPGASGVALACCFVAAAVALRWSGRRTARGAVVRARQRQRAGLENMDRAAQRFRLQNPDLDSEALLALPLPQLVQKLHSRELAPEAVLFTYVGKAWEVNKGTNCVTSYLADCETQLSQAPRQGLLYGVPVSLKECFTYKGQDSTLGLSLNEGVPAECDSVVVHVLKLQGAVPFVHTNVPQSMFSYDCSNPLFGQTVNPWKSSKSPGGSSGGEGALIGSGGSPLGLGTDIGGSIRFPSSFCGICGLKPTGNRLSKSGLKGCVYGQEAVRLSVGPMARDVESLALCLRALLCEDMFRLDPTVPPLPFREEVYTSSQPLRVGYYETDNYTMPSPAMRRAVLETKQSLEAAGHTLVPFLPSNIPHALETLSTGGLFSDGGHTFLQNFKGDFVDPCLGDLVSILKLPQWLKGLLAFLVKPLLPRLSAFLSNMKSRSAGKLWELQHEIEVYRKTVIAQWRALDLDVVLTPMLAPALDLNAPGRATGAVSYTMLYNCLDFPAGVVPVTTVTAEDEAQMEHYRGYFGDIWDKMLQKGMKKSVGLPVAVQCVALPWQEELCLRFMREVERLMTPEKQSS
Method in brief: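 Human recombinant FAAH expressed in SF21 cells, 4 U/mL, preincubated 15 min with compound at 37 °C in Tris buffer pH 9. Hydrolysis of the fluorogenic substrate AMC-arachidonamide then measured. Single-point screen at 10 µM as % inhibition. IC50 from concentration-response, mean ± SEM of three experiments performed in duplicate.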

[4] = target: T2, Fatty-acid amide hydrolase 1 (Homo sapiens, UniProt O00519); test: Inhibition of human recombinant FAAH expressed in sf21 cells using AMC-AA as substrate preincubated for 15 mins followed by substrate addition measured after 2 hrs by spectrophotometric analysis
T2 sequence (O00519 whole entry): T1 sequence (whole entry)
Method in brief: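 Human recombinant FAAH expressed in SF21 cells, 4 U/mL, preincubated 15 min with compound at 37 °C in Tris buffer pH 9. Hydrolysis of the fluorogenic substrate AMC-arachidonamide then measured. IC50 from concentration-response, mean ± SEM of three experiments performed in duplicate.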

[5] = target: T1, Fatty-acid amide hydrolase 1 (Homo sapiens); test: Potency index, ratio of 5-(4-Pentyloxy-phenyl)-isoxazole-3-carboxylic acid adamantan-1-ylamide IC50 to compound IC50 for human recombinant FAAH expressed in sf21 cells

SMILES	inhibition at 72 h, 10 µM [1]	inhibition at 72 h, 10 µM [2]	inhibition [3]	IC50 [4]	Ratio IC50 [5]
O=C(NC12CC3CC(CC(C3)C1)C2)c1cc(-c2ccc(-c3ccncc3)nc2)on1	0%	1%	23%		
O=C(NC12CC3CC(CC(C3)C1)C2)c1cc(-c2ccc(-c3ccco3)cc2)on1	0%	12%	31%		
COc1cccc(-c2ccc(-c3cc(C(=O)NC45CC6CC(CC(C6)C4)C5)no3)cc2)c1	0%	20%	58%	720 nM	
O=C(NC12CC3CC(CC(C3)C1)C2)c1cc(-c2ccc(-c3ccccc3)nc2)on1	0%	14%	23%		
CN1CCN(Cc2cccc(-c3ccc(-c4cc(C(=O)NC56CC7CC(CC(C7)C5)C6)no4)cc3)c2)CC1	97%	93%	63%	1130 nM	
O=C(NC12CC3CC(CC(C3)C1)C2)c1cc(-c2ccc(-c3ccc(C(=O)N4CCOCC4)cc3)cc2)on1	0%	23%	24%		
O=C(NC12CC3CC(CC(C3)C1)C2)c1cc(-c2ccc(-c3cccc(CN4CCOCC4)c3)cc2)on1	0%	38%	69%	830 nM	
N#Cc1cccc(-c2ccc(-c3cc(C(=O)NC45CC6CC(CC(C6)C4)C5)no3)cc2)c1	0%	0%	64%	240 nM	2
O=C(NC12CC3CC(CC(C3)C1)C2)c1cc(-c2ccc(-c3cccc(C(=O)N4CCOCC4)c3)cc2)on1	10%	54%	49%		
O=C(NC12CC3CC(CC(C3)C1)C2)c1cc(-c2ccc(-c3ccc4c(c3)OCO4)cc2)on1	0%	9%	18%		
COc1ccc(-c2ccc(-c3cc(C(=O)NC45CC6CC(CC(C6)C4)C5)no3)cc2)cc1	0%	2%	15%		
O=C(NC12CC3CC(CC(C3)C1)C2)c1cc(-c2ccc(-c3cnc4ccccc4c3)cc2)on1	0%	24%	22%		
COc1cc(-c2ccc(-c3cc(C(=O)NC45CC6CC(CC(C6)C4)C5)no3)cc2)cc(OC)c1OC	6%	32%	42%		
O=C(NC12CC3CC(CC(C3)C1)C2)c1cc(-c2ccc(-c3ccc(C(=O)N4CCOCC4)cc3)nc2)on1	0%	10%	12%		
CCCCCOc1ccc(-c2cc(C(=O)NC34CC5CC(CC(C5)C3)C4)no2)cc1			79%		
O=C(NC12CC3CC(CC(C3)C1)C2)c1cc(-c2ccc(-c3ccncc3)cc2)on1	1%	9%	17%		

SMILES	inhibition at 72 h, 10 µM [1]	inhibition at 72 h, 10 µM [2]	inhibition [3]	IC50 [4]	Ratio IC50 [5]
COc1ccc(-c2ccc(-c3cc(C(=O)NC45CC6CC(CC(C6)C4)C5)no3)cc2)cc1OC	7%	29%	14%		
COc1ccccc1-c1ccc(-c2cc(C(=O)NC34CC5CC(CC(C5)C3)C4)no2)cc1	2%	25%	47%		
CC(=O)c1cccc(-c2ccc(-c3cc(C(=O)NC45CC6CC(CC(C6)C4)C5)no3)cn2)c1	0%	18%	22%		
NC(=O)c1cccc(-c2ccc(-c3cc(C(=O)NC45CC6CC(CC(C6)C4)C5)no3)cc2)c1	0%	3%	11%		
CN1CCN(C(=O)c2ccc(-c3ccc(-c4cc(C(=O)NC56CC7CC(CC(C7)C5)C6)no4)cn3)cc2)CC1	0%	3%	10%		
NC(=O)c1cccc(-c2ccc(-c3cc(C(=O)NC45CC6CC(CC(C6)C4)C5)no3)cn2)c1	14%	1%	20%		
CC(=O)c1cccc(-c2ccc(-c3cc(C(=O)NC45CC6CC(CC(C6)C4)C5)no3)cc2)c1	1%	16%	56%	590 nM	
CN1CCN(Cc2ccc(-c3ccc(-c4cc(C(=O)NC56CC7CC(CC(C7)C5)C6)no4)cc3)cc2)CC1	90%	89%	41%		
CN1CCN(C(=O)c2cccc(-c3ccc(-c4cc(C(=O)NC56CC7CC(CC(C7)C5)C6)no4)cc3)c2)CC1	55%	47%	44%		
CC(=O)c1ccc(-c2ccc(-c3cc(C(=O)NC45CC6CC(CC(C6)C4)C5)no3)cn2)cc1	0%	5%	13%		
NC(=O)c1cccc(-c2cccc(OC(=O)NC3CCCCC3)c2)c1 [URB-597]	0%	0%	98%		
NC(=O)c1ccc(-c2ccc(-c3cc(C(=O)NC45CC6CC(CC(C6)C4)C5)no3)cc2)cc1	0%	4%	10%		
CN1CCN(C(=O)c2ccc(-c3ccc(-c4cc(C(=O)NC56CC7CC(CC(C7)C5)C6)no4)cc3)cc2)CC1	24%	37%	23%		
O=C(NC12CC3CC(CC(C3)C1)C2)c1cc(-c2ccc(-c3ccc(CN4CCOCC4)cc3)cc2)on1	0%	20%	16%		
CC(=O)c1ccc(-c2ccc(-c3cc(C(=O)NC45CC6CC(CC(C6)C4)C5)no3)cc2)cc1	4%	5%	18%		
